The values below come from ChEMBL document CHEMBL1151683, “Design, synthesis and antitumor evaluation of novel thalidomide dithiocarbamate and dithioate analogs against Ehrlich ascites carcinoma-induced solid tumor in Swiss albino mice” (Bioorg Med Chem, 2008).

Data set [1] relates to Ehrlich. Put plainly: Cytotoxicity against mouse Ehrlich ascites carcinoma cells assessed as viable cells at 30 uL after 24 hrs by trypan blue exclusion assay. The class given is functional. Put shortly: (§1)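 EAC cells maintained by i.p. passage in female Swiss albino mice. Cells aspirated from peritoneum, washed in HBSS and centrifuged at 1500 rpm for 15 min; 0.2 mL of diluted suspension plated. Compounds from 10 mmol stock in DMSO/H₂O (0.7:0.3) were added in triplicate and incubated 24 h at 37 °C, 5% CO₂. Viability by trypan blue exclusion; cytotoxicity calculated against control EAC cells.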

Data set [2] relates to Ehrlich. The data set can be described thus: Cytotoxicity against mouse Ehrlich ascites carcinoma cells assessed as cell death at 10 uL after 24 hrs by trypan blue exclusion assay.
For data set [3], the system named is Ehrlich. The data set can be described thus: Cytotoxicity against mouse Ehrlich ascites carcinoma cells assessed as viable cells at 20 uL after 24 hrs by trypan blue exclusion assay. Format: functional. Put shortly:
as §1

Data set [4] relates to Mus musculus. Put plainly: Increase in SOD activity per gram of tissue in mouse Ehrlich ascites carcinoma cells implanted in Swiss albino mouse treated after 7 days post-tumor implantation at 1.25 mM/kg, sc for 5 days. The class given is functional. Put shortly: (§2)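 Livers from tumour-bearing mice were excised and rinsed in ice-cold saline, then in cold 0.15 mol/L Tris–HCl pH 7.4. They were blotted dry, weighed and homogenised at 10% w/v. Lipid peroxidation was expressed as nmol MDA/g tissue, catalase as kU/mg tissue and SOD as U/g tissue.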

Data set [5] relates to Ehrlich. The data set can be described thus: Induction of apoptosis in mouse Ehrlich ascites carcinoma cells implanted in Swiss albino mouse assessed as increase in Fas-L expression treated after 7 days post-tumor implantation at 1.25 mM/kg, sc for 5 days by immunohistochemical analysis. Format: functional. Put shortly: (§3)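 Solid tumours from EAC-bearing female Swiss albino mice; formalin-fixed, paraffin-embedded 5 µm sections. Microwave antigen retrieval (20 min, 10 mmol citrate, pH 6.0) after peroxidase block; primary antibody overnight at room temperature, labelled streptavidin–biotin HRP detection, DAB chromogen, Mayer's hematoxylin counterstain. Immunoreactivity scored blind by light microscopy as intensity, % positive cells and H score.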

For data set [6], the system named is Mus musculus. The data set can be described thus: Toxicity in Swiss albino mouse bearing mouse Ehrlich ascites carcinoma cells assessed as hepatocyte degeneration treated after 7 days post-tumor implantation at 1.25 mM/kg, sc for 5 days by histopathological analysis. Format: organism-based. Conditions: in vivo, 1250 µM; call rule not given here. Put shortly:
(§4)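 Liver specimens from the treated tumour-bearing mice were paraffin-embedded and cut as 5 µm sections. Sections were H&E-stained and graded for severity of hepatocyte degeneration and necrosis, with 0 meaning no degeneration or necrosis.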

Data set [7] has as its system Ehrlich. Put plainly: Antitumor activity against mouse Ehrlich ascites carcinoma cells implanted in Swiss albino mouse treated after 7 days post-tumor implantation at 1.25 mM/kg, sc for 5 days relative to control. Format: functional. Put shortly: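 Female Swiss albino mice (n = 8 per group) received 0.2 mL EAC cells (2 × 10⁶ cells/mL) s.c. between the thighs of the lower limb. From day 7, compounds were given at 1.25 mM/kg s.c. daily for 5 consecutive days. […] control group received DMSO/H₂O. Mice were sacrificed and tumour volume change assessed on day 12 post-implantation.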

In data set [8] the test system is Ehrlich. Put plainly: Antitumor activity against mouse Ehrlich ascites carcinoma cells implanted in Swiss albino mouse assessed as tumor mitotic index treated after 7 days post-tumor implantation at 1.25 mM/kg, sc for 5 days by histopathological analysis. Format: functional. Put shortly: (§5)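 H&E-stained 5 µm paraffin sections of solid tumour. Mitotic cells counted in 10 random fields (at least 1000 tumour cells) at 400×. Apoptotic bodies counted in 10 random fields at the same magnification. MI and AI given as percentage of total intact tumour cells.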

Data set [9] concerns Mus musculus. Put plainly: Increase in catalase activity per milligram of tissue in mouse Ehrlich ascites carcinoma cells implanted in Swiss albino mouse treated after 7 days post-tumor implantation at 1.25 mM/kg, sc for 5 days. Format: functional. Put shortly:
as §2

The subject of data set [10] is Mus musculus. The data set can be described thus: Decrease in lipid peroxidation in mouse Ehrlich ascites carcinoma cells implanted in Swiss albino mouse assessed as malondialdehyde per gram of tissue treated after 7 days post-tumor implantation at 1.25 mM/kg, sc for 5 days. Format: functional. Put shortly:
as §2

Data set [11] deals with Ehrlich. The data set can be described thus: Antitumor activity against mouse Ehrlich ascites carcinoma cells implanted in Swiss albino mouse assessed as tumor apoptotic index treated after 7 days post-tumor implantation at 1.25 mM/kg, sc for 5 days by histopathological analysis. Format: functional. Put shortly:
as §5

The test system of data set [12] is Ehrlich. The data set can be described thus: Antitumor activity against mouse Ehrlich ascites carcinoma cells implanted in Swiss albino mouse assessed as tumor necrosis treated after 7 days post-tumor implantation at 1.25 mM/kg, sc for 5 days by histopathological analysis relative to control. The class given is functional. Put shortly: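 Necrosis scored on H&E-stained 5 µm paraffin sections of excised solid tumour. Severity and percentage necrosis were graded, and an H score was calculated.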

The test system of data set [13] is Mus musculus. The data set can be described thus: Toxicity in Swiss albino mouse bearing mouse Ehrlich ascites carcinoma cells assessed as hepatocyte necrosis treated after 7 days post-tumor implantation at 1.25 mM/kg, sc for 5 days by histopathological analysis. The class given is organism-based. Conditions: in vivo, 1250 µM. Put shortly: as §4
Data set [14] concerns Mus musculus. Put plainly: Toxicity in Swiss albino mouse bearing mouse Ehrlich ascites carcinoma cells assessed as focal degeneration of hepatocytes treated after 7 days post-tumor implantation at 1.25 mM/kg, sc for 5 days by histopathological analysis. The class given is organism-based. Conditions: in vivo. Put shortly: as §4
Data set [15] relates to Mus musculus. The data set can be described thus: Toxicity in Swiss albino mouse bearing mouse Ehrlich ascites carcinoma cells assessed as multifocal degeneration of hepatocytes treated after 7 days post-tumor implantation at 1.25 mM/kg, sc for 5 days by histopathological analysis. Format: organism-based. Conditions: in vivo, 1250 µM. Put shortly: as §4
Data set [16] relates to Mus musculus. Put plainly: Toxicity in Swiss albino mouse bearing mouse Ehrlich ascites carcinoma cells assessed as focal necrosis of hepatocytes treated after 7 days post-tumor implantation at 1.25 mM/kg, sc for 5 days by histopathological analysis. Format: organism-based. Conditions: in vivo, 1250 µM. Put shortly: as §4
The test system of data set [17] is Ehrlich. Put plainly: Antiproliferative activity against mouse Ehrlich ascites carcinoma cells implanted in Swiss albino mouse assessed as inhibition of Ki67 protein expression treated after 7 days post-tumor implantation at 1.25 mM/kg, sc for 5 days by immunohistochemical analysis. More on the design: scale not given: the % may be the effect or the level left. The class given is functional. Put shortly: as §3

The subject of data set [18] is Ehrlich. The data set can be described thus: Antiangiogenic activity against mouse Ehrlich ascites carcinoma cells implanted in Swiss albino mouse assessed as inhibition of VEGF expression treated after 7 days post-tumor implantation at 1.25 mM/kg, sc for 5 days by immunohistochemical analysis. The class given is functional. The arrangement: scale not given: the % may be the effect or the level left. Put shortly: as §3

For `O=C1CCC(N2C(=O)c3ccccc3C2=O)C(=O)N1CSC(=S)NCc1ccccc1` (stereo not drawn), the Activity in [1] came out at 61.3%; in data set [2] it was 56.7%; in [3], 59%.

Turning to `CCCNC(=S)SCN1C(=O)CCC(N2C(=O)c3ccccc3C2=O)C1=O` (stereo not drawn), the Activity in data set [1] was 88.6%; in data set [2], 10.6%; in [3], 75.5%.

Take `O=C1CCC(N2C(=O)c3ccccc3C2=O)C(=O)N1CSC(=S)N(CCO)CCO` (stereo not drawn): the Activity in data set [1] amounted to 87.8%; in [2], 20.6%; in data set [3] it was 30.6%.

For the molecule `CSCN1C(=O)CCC(N2C(=O)c3ccccc3C2=O)C1=O` (stereo not drawn), the Activity in [4] is on record as 139.8 U; in data set [5] it was 45%; in [6], “Non-toxic”; in data set [8], 0.004; in data set [9], 6.7 kU; in data set [10], 289.6 nmol. Besides, the Activity was 0.002 in data set [11]; 49% in data set [12]; 82.8% in data set [1]; 62.5% in [2]; 71.5% in data set [3]; “Non-toxic” in data set [13]. Further, the “inhibition (INH)” value in [7] worked out at 90.6%.

As to `O=C1CCC(N2C(=O)c3ccccc3C2=O)C(=O)N1CSC(=S)NCCc1ccccc1` (stereo not drawn), the Activity came out at 52% in data set [1], 45% in [2] and 47.3% in data set [3].

For the molecule `O=C1CCC(N2C(=O)c3ccccc3C2=O)C(=O)N1CSC(=S)NCCN1CCNCC1` (stereo not drawn), the values for the Activity in [1], in [2] and in data set [3] were 68.8%, 45.5% and 60.6%, respectively.

As to `O=C1CCC(N2C(=O)c3ccccc3C2=O)C(=O)N1CSC(=S)NCCN1CCOCC1` (stereo not drawn), the Activity was 94.7% in data set [1], 20.6% in data set [2] and 75.7% in data set [3].

As to `CNC(=S)SCN1C(=O)CCC(N2C(=O)c3ccccc3C2=O)C1=O` (stereo not drawn), the Activity was found to be 85.7% in data set [1], 76.5% in data set [2] and 80% in data set [3].

On to `CCN(CC)C(=S)SCN1C(=O)CCC(N2C(=O)c3ccccc3C2=O)C1=O` (stereo not drawn), for which the values for the Activity in data set [1], in data set [2] and in data set [3] were 90.6%, 10.2% and 20.7%, respectively.

For `O=C1CCC(N2C(=O)c3ccccc3C2=O)C(=O)N1CSC(=S)NN1CCOCC1` (stereo not drawn), the Activity is recorded as 91.3% in [1], 30.5% in [2] and 70.6% in data set [3].

`CN1CCN(NC(=S)SCN2C(=O)CCC(N3C(=O)c4ccccc4C3=O)C2=O)CC1` (stereo not drawn): the Activity in [4] came out at 162.2 U; in data set [5], 60%; in data set [8], 0.002; in [9] it was 8.2 kU; in [10], 248.4 nmol; in [11], 0.005. For the same molecule, the Activity in [12] was 61%; in data set [1], 100%; in [2], 80.4%; in data set [3], 80.7%; in data set [14], “Active”; in data set [13] it was “Non-toxic”. For the same molecule, the “inhibition (INH)” value in data set [7] is listed as 98.9%.

`O=C1CCC(N2C(=O)c3ccccc3C2=O)C(=O)N1CSC(=S)N1CCOCC1` (stereo not drawn): the results for the Activity in data set [1], in data set [2] and in data set [3] were 89.7%, 80% and 80.5%, respectively.

For `O=C1CCC(N2C(=O)c3ccccc3C2=O)C(=O)N1CSC(=S)NC1CCCCC1` (stereo not drawn), the Activity in data set [4] is given as 128.6 U; in [5] it was 44%; in data set [8], 0.005; in [9], 6.4 kU; in [10], 257.8 nmol; in data set [11], 0.002. Also, the Activity is listed as 41% in [12]; 95.2% in data set [1]; 20.6% in data set [2]; 60.8% in [3]; “Active” in data set [14]; “Non-toxic” in [13]. In addition, the “inhibition (INH)” value in data set [7] was determined as 92.7%.

On to `O=C1CCC(N2C(=O)c3ccccc3C2=O)C(=O)N1CSC(=S)NCCN1CCCCC1` (stereo not drawn), for which the Activity in data set [4] is 145.8 U; in data set [5], 55%; in [15], “Active”; in [8], 0.004; in data set [9], 7.2 kU; in [10] it was 247.6 nmol. The Activity is on record as 0.004 in data set [11]; 100% in data set [12]; 100% in data set [1]; 80.5% in data set [2]; 80.8% in data set [3]; “Non-toxic” in data set [13]. The “inhibition (INH)” value in [7] came to 99.6%.

On to `O=C1CCC(N2C(=O)c3ccccc3C2=O)C(=O)N1CSC(=S)NNc1ccccc1` (stereo not drawn), for which the Activity in data set [1] is reported as 92%; in data set [2], 80%; in data set [3], 81.6%.

Turning to `O=C1CCC(N2C(=O)c3ccccc3C2=O)C(=O)N1CSC(=S)N1CCCCC1` (stereo not drawn), the Activity in data set [4] came to 152.4 U; in [5], 120%; in [8], 0.004; in data set [9], 7.2 kU; in data set [10], 276.2 nmol; in [11] it was 0.002. Moreover, the Activity is reported as 50% in [12]; 95.3% in data set [1]; 10.3% in data set [2]; 80.4% in data set [3]; “Active” in data set [14]; “Non-toxic” in data set [13]. Moreover, in data set [7], the “inhibition (INH)” value is 95.9%.

Consider `O=C1CCC(N2C(=O)c3ccccc3C2=O)C(=O)N1` (racemic) [THALIDOMIDE], for which the Activity in data set [4] is 108.4 U; in data set [5], 66%; in [8], 0.006; in [9], 5.8 kU; in data set [16], “Active”; in data set [10], 330.2 nmol. Further, the Activity in [11] came to 0.003; in data set [17], 7.4%; in data set [12], 44%; in data set [1], 56.4%; in data set [2] it was 20.5%; in data set [3], 20.5%. The Activity result in data set [14] was “Active”; in [18], 8%. Also, in [7], the “inhibition (INH)” value was determined as 80.6%.
